This is an account of results in ChEMBL document CHEMBL1158617, “New estrogenic compounds isolated from Broussonetia kazinoki” (Bioorg Med Chem Lett, 2010).

SMILES strings stand for the structures. Calls of active or inactive are those of the source. No cut-off for these calls is given here.

For orientation: IC50 means the concentration needed to halve the response being measured. For orientation: EC50 means the concentration giving half of the maximal effect.

The test system of test [1] is MCF7. In words: Down-regulation of ERalpha mRNA expression in human MCF7 cells at 10 uM after 24 hrs by RT-PCR analysis. Format: functional, cell-based. The method in brief:
(§1)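 MCF-7 cells were treated 24 h with compounds at 10 µM. Steady-state mRNA levels were quantified by qPCR, with constitutive human β-actin mRNA as internal control, relative to untreated control.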

Test [2] has as its target T1, Estrogen receptor beta (Homo sapiens, UniProt Q92731). In words: Displacement of [3H]17-beta-estradiol from human recombinant full length ERbeta. The procedure, abridged: (§2)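 Competitive ligand-binding assay with recombinant human ER-α or ER-β. Test compounds displace the labelled estrogen ligand, and IC50 is derived from the displacement curves.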
(In general: Loss of bound radioactivity is the signal in a displacement assay; it reports binding, not function.)

In test [3] the target is T1, Estrogen receptor beta. Put plainly: Displacement of [3H]17-beta-estradiol from human recombinant full length ERbeta relative to estradiol. The method in brief: (§3)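 Relative binding affinity is taken from the competitive binding IC50s against recombinant human ER-α or ER-β. RBA = 100 × IC50(E2)/IC50(compound).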
In test [4] the target is T2, Estrogen receptor (Homo sapiens, UniProt P03372).
T2 sequence (P03372 whole entry): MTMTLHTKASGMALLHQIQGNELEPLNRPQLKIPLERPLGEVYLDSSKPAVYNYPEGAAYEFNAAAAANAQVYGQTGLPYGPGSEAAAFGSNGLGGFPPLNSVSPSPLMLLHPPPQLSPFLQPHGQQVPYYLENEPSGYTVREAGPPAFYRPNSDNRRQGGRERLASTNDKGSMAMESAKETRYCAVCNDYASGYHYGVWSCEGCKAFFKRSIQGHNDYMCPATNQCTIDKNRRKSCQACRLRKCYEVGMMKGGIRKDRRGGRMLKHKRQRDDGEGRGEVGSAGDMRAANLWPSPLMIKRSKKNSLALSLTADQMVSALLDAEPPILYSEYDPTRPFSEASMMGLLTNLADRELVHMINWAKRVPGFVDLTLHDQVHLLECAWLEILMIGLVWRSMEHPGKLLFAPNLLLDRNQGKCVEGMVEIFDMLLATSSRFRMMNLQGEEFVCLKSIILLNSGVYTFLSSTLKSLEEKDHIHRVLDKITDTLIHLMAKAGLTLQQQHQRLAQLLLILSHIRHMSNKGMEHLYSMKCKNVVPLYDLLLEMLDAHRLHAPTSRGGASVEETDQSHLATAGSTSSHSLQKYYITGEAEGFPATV
Put plainly: Displacement of [3H]17-beta-estradiol from human recombinant full length ERalpha. The procedure, abridged: as §2

In test [5] the test system is MCF7. In words: Down-regulation of ERalpha mRNA expression in human MCF7 cells at 10 uM after 24 hrs by SDS PAGE and immunoblot analysis. Format: functional, cell-based. To be noted: in the assay text read “protein” for “mRNA”. The method in brief: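 MCF-7 cells were treated 24 h with 10 µM compounds, with 10 nM E2 as reference. Total protein extracts were run on SDS–PAGE and immunoblotted with anti-ER-α and anti-β-actin antibodies. ER-α protein was compared with control.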
(In western blotting, separated proteins are transferred to a membrane and probed.)

Test [6] is filed under the species Homo sapiens. Put plainly: Selectivity ratio of IC50 for human recombinant full length ERbeta to IC50 for human recombinant full length ERalpha.
Test [7] has as its target T3, Estrogen receptor (Homo sapiens) (UniProt P03372).
T3 sequence (whole entry): T2 sequence (P03372 whole entry)
Put plainly: Displacement of [3H]17-beta-estradiol from human recombinant full length ERalpha relative to estradiol. The method in brief: as §3

Test [8] has as its system MCF7. In words: Up-regulation of progesterone receptor gene expression in human MCF7 cells at 10 uM after 24 hrs by RT-PCR analysis. Format: functional, cell-based. The method in brief:
as §1

For test [9], the system named is MCF7. Put plainly: Up-regulation of pS2 gene expression in human MCF7 cells at 10 uM after 24 hrs by RT-PCR analysis. Format: functional, cell-based. The procedure, abridged: as §1
Test [10] concerns the target T2, Estrogen receptor. Put plainly: Transactivation of human recombinant ERalpha expressed in african green monkey CV1 cells co-expressing ERE-Luc after 24 hrs by luciferase reporter gene assay. Format: cell-based, CV-1. The method in brief: (§4)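 CV-1 cells were transfected with an ERE-Luc reporter plus a hER-α or hER-β expression vector. Cells were incubated 24 h with compounds, then lysed, and luciferase expression was measured. Data are mean ± SD (n = 3), and EC50 comes from the dose-response.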
(A reporter such as luciferase makes a cellular process visible.)

For test [11], the target named is T1, Estrogen receptor beta. Put plainly: Transactivation of human recombinant ERbeta expressed in african green monkey CV1 cells co-expressing ERE-Luc after 24 hrs by luciferase reporter gene assay. Format: cell-based, CV-1. The procedure, abridged: as §4
Test [12] deals with T3, Estrogen receptor (Homo sapiens). Put plainly: Transactivation of human recombinant ERalpha expressed in african green monkey CV1 cells co-expressing ERE-Luc after 24 hrs by luciferase reporter gene assay in presence of ER antagonist ICI 182780. Format: functional, cell-based. To be noted: CV-1.

T1 sequence (Q92731 whole entry): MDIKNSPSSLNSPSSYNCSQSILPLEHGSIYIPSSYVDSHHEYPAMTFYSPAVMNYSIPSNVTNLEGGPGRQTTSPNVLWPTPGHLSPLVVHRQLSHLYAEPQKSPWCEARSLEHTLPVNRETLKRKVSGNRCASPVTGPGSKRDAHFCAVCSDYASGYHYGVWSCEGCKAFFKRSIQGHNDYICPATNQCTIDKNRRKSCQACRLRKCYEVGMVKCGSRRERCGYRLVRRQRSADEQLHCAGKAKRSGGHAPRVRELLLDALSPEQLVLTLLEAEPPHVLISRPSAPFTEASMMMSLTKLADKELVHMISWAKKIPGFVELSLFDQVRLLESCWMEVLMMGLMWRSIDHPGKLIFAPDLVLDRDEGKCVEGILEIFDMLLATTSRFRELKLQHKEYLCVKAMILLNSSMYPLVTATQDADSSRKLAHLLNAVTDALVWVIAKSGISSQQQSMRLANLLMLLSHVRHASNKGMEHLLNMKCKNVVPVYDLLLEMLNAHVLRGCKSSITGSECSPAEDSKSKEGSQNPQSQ

For the compound `CC(C)=CCc1c([C@H]2CCc3ccc(O)cc3O2)cc(O)c(O)c1CC=C(C)C`, the outcome in test [1], in test [5], in test [8] and in test [9] was Active. Moreover, the values for the IC50 in [2] and in test [4] were 96 µM and 151 µM, respectively. Besides, the figures for the RBA in test [3] and in test [7] were 0.007% and 0.004%, respectively. For the same compound, the Ratio IC50 in test [6] stood at 1.75.

Consider `COc1ccc(CCCc2ccc(O)cc2)c(O)c1` [BROUSSONIN A], for which the result in test [1], in [5], in test [8] and in test [9] was Active. For the same compound, the half-inhibitory concentration (IC50) in test [2] came to 1.8 µM; in test [4] it was 8.1 µM. The RBA in [3] stood at 0.394%; in test [7], 0.069%. For the same compound, the EC50 entry in test [10] (cv-1) was “Dose-dependent effect”; in [10] (read-out: EC50) it was 1.59 µM; in [11] (cv-1), “Dose-dependent effect”; in test [11] (read-out: EC50), 0.53 µM. In addition, the Ratio IC50 in test [6] is 5.71. Further, the outcome in test [12] was inactive.

Regarding `CC(C)=CCc1c([C@H]2CCc3ccc(O)cc3O2)ccc(O)c1O` [KAZINOL U], the outcome in [1], in [5], in test [8] and in test [9] was Active. Besides, the figures for the concentration for half-maximal inhibition (IC50) in test [2] and in test [4] were 41.7 µM and 57.2 µM, respectively. For the same compound, the RBA in [3] turned out to be 0.017%; in test [7], 0.01%. For the same compound, the Ratio IC50 in [6] is 1.7.

On to `Oc1ccc([C@H]2CCc3ccc(O)cc3O2)cc1` [TUPICHINOL C], for which the result in [1], in test [5], in [8] and in [9] was Active. The half-inhibitory concentration (IC50) was determined as 14.7 µM in [2] and 26.2 µM in [4]. The RBA in test [3] was 0.048%; in test [7] it was 0.021%. Also, the Ratio IC50 in test [6] was 2.29.
